Compounds with a hit are over-represented: about 4.2% of the library has one in this group of screens.
TMEM16A act: activators or potentiators of mouse TMEM16A chloride channel; Q8BHY3; 0.3% of 340,000 active; HEK293 TMEM16A/YFP-H148Q/I152L, iodide quench fluorescence; active compounds read low; B-score at 10 µM;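 active = fluorescence-ratio B-score plate-corrected deviation score at least 3 library SD below zero, with starting fluorescence score within 5 deviations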;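 note: channel opened by trigger with iodide after compound preincubation; score built on the fluorescence ratio of max minus min over baseline; more negative score means more quench and so TMEM16A activation or potentiation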
Target sequence (Q8BHY3 whole entry, looked up): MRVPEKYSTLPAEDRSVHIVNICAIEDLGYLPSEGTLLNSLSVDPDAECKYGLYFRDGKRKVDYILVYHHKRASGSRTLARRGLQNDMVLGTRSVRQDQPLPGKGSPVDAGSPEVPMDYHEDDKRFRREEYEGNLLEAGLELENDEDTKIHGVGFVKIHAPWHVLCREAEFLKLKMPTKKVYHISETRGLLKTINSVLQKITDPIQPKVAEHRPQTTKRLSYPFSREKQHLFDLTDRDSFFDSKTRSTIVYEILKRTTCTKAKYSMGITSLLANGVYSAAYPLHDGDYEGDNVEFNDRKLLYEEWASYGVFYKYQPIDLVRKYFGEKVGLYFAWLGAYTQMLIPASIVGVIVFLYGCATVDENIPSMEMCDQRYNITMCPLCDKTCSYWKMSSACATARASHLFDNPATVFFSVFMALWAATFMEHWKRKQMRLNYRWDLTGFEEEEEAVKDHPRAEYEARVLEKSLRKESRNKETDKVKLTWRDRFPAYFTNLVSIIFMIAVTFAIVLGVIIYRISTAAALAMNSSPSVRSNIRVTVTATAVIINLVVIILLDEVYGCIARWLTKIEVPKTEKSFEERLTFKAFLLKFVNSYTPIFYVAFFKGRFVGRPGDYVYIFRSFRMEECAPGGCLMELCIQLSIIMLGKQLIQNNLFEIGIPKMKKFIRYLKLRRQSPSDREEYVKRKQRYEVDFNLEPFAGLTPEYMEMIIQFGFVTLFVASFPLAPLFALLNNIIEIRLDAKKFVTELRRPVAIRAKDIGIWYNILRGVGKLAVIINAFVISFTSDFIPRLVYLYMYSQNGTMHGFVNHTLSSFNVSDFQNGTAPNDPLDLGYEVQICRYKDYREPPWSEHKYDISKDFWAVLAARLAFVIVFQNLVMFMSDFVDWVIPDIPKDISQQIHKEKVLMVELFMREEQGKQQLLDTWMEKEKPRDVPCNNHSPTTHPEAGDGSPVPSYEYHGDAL
CHOP inh: blocks CHOP induction under ER stress; CHO-K1 CHOP-promoter luciferase, tunicamycin-induced, 15-18 h; 3.8% of 220,000 active; inhibition, % at 10 µM;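 active = compounds that reduced the stress-induced luciferase reporter signal by more than about 70% of percent inhibition, limit read from the data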;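 note: 0% = tunicamycin plus vehicle and 100% = wells without tunicamycin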
ANO1 block: blocks the mouse calcium-activated chloride channel TMEM16A; Q8BHY3; HEK293 TMEM16A/YFP iodide influx fluorescence, ionomycin; normalized B-score (activity score, 25-100; higher = stronger inhibition) at 10 µM; 1.2% of 310,000 active;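 active = ratio plate-corrected score three or more library SD toward inhibition, starting fluorescence score within five deviations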;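 note: score derived from kinetic fluorescence span divided by baseline fluorescence per well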
Hep lipid drop: hepatic lipid droplet formation modulation; AML12 mouse hepatocytes, oleate lipid droplets, BODIPY imaging; inhibition, % at 6.5 µM; 0.4% of 240,000 active;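 active = lipid droplet intensity inhibited by at least 50%, with more than 500 cells counted; inconclusive = wells with under 300 cells, treated as cytotoxic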
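Assay system: AML12 hepatocytes (mouse) / Also added: 100 µM oleic acid challenge / Times: overnight treatment with compound plus oleate / Detection: high-content imaging of BODIPY-stained droplets and DAPI nuclei / Evaluation: % inhibition of lipid droplet signal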
UPR CHOP act: activators of apoptotic arm of unfolded protein response (CHOP); CHO-CHOP luciferase reporter, UPR activation, luminescence; percent of tunicamycin response over DMSO baseline; activation, % at 10 µM; 0.34% of 330,000 active;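 active = at 10 µM dose, activation of 40% or more, normalized to positive control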;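 note: 100% = tunicamycin at 10 µg/mL and 0% = DMSO alone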
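System: CHO-CHOP luciferase reporter cell line; amount: 500 cells/well; buffer or medium: F12 medium containing 10% fetal bovine serum; incubation: 6 h compound exposure at 37 °C after overnight seeding; measured by: luciferase luminescence after 10 min with Steady-Glo reagent; evaluation: % reporter activation, DMSO baseline versus tunicamycin full activation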
UPR XBP1 act: adaptive UPR (XBP1) activation; activation, % at 20 µM; AID 463104; 0.33% of 330,000 active; CHO-XBP1 luciferase reporter, IRE1-XBP1 UPR activation, luminescence; percent of tunicamycin response, DMSO as zero;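 active = versus positive control, 20 µM dose yields 30% or more activation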;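 note: 100% = tunicamycin at 10 µg/mL and 0% = DMSO only wells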
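Assay system: CHO-XBP1 luciferase reporter cells; Schedule: 6 h treatment, 37 °C; Detection: glow luminescence from Steady-Glo reagent; Benchmarks: high control tunicamycin 10 µg/mL final, low control DMSO vehicle only.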
CHOP confirm: confirmation of CHOP induction inhibitors; CHO-CHOP promoter luciferase reporter, tunicamycin-induced, luminescence; AID 504437; shares compounds with CHOP inh; 45% of 2,100 active; inhibition, % at 10 µM;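 active = mean of three repeat readings of reporter signal inhibition above a set limit, cut at about 70% in these data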;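 note: 0% = tunicamycin plus vehicle and 100% = wells lacking tunicamycin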
* = called active by the depositor; i = inactive; ? = inconclusive; · = no result shown.

SMILES | TMEM16A act | CHOP inh | ANO1 block | Hep lipid drop | UPR CHOP act | UPR XBP1 act | CHOP confirm
COc1ccccc1C(CC(=O)Nc1ccc(Cl)cc1)c1ccc(OC(C)C)cc1 (stereo not given) | i | 42 | i | -7 | 2 | -1 | ·
CC(C)(C)C(=O)Nc1ccc(-c2nc3ccccc3c(=O)o2)cc1 | i | 105* | i | 13 | -8 | -4 | 90*
O=C1CC(c2ccccc2Cl)CC(O)=C1C=Nc1ccccc1 (stereo not given) | i | 103* | i | 16 | 37 | 24 | 104*
Cc1nn(-c2ccccc2)c2c1C(c1ccc(F)cc1F)C(C#N)=C(N)O2 (stereo not given) | i | 99* | i | -1 | -1 | 6 | 17
COc1ccccc1CNC(=O)c1c(N)n(CCCN2CCOCC2)c2nc3ccccc3nc12 | i | 96* | · | · | · | · | 40
CCC(C)(C)NC(=O)C(c1cccn1C)N(C(=O)Cn1nnc2ccccc21)c1ccc(F)cc1 (stereo not given) | i | 96* | i | · | -1 | 3 | 79*
C/C=C/C=N/Nc1nc(-c2ccc([N+](=O)[O-])cc2)cs1 | i | 98* | i | 10 | 0 | 2 | -9
CC(C)C[C@H](NC(=O)OC(C)(C)C)c1nnc(SCC(=O)Nc2ccc(Br)cc2)o1 | i | 100* | i | · | -2 | -1 | 132*
O=C(NCCS(=O)(=O)NCc1ccccn1)c1ccccc1 | i | · | i | · | 0 | 4 | ·
C/C(=N\NC(=O)CNc1cccc(C(F)(F)F)c1)c1cccc(Br)c1 | i | 68 | i | -24 | 1 | -1 | ·
O=C(Cn1c2c(sc1=O)C1c3ccccc3OCC1CS2)Nc1ccc(Cl)c(Cl)c1 (stereo not given) | i | 99* | i | -2 | · | · | 35
Cc1cc(C)c(S(=O)(=O)NCCn2ccc3ccccc32)c(C)c1 | i | 107* | i | -2 | 0 | -1 | 24
Cc1nonc1C(=O)N/N=C/c1ccc(O)c(O)c1 | i | -9 | i | 3 | 32 | 13 | ·
CCN1/C(=C/C=C/C=C/c2sc3ccccc3[n+]2CC)Sc2ccccc21 | · | 104* | i | -219 | 10 | -8 | 119*
CC(C)C[C@H](NC(=O)OC(C)(C)C)C(=O)N/N=C/C1=Cc2ccccc2OC1C (stereo not given in full) | i | 103* | i | 17 | -1 | 4 | 91*
Cc1ccc(NC(=O)C2=C(c3ccccc3)S(=O)(=O)CCS2(=O)=O)cc1 | i | 109* | i | 4 | -10 | -8 | 69
C=C(C)COc1ccc(-c2[nH]ncc2Oc2ccccc2OCC)c(O)c1 | i | 107* | 100* | -3 | 1 | -2 | 107*
COc1ccc(C(=O)N/C(=C\c2cn(C)c3ccccc23)C(=O)NCCCn2ccnc2)cc1 | i | · | i | 0 | -1 | -3 | ·
Cc1ccc(S(=O)(=O)NNC(=O)c2ccc3ccccc3n2)cc1 | i | · | i | 0 | -2 | -2 | ·
CC(C)(CNC(=O)c1cccc(S(=O)(=O)Nc2ccc(SC(F)F)cc2)c1)N1CCOCC1 | i | · | · | · | · | · | ·
Cc1cc2cc(CN(Cc3ccc4c(c3)OCO4)Cc3nnnn3C3CCCC3)c(=O)[nH]c2cc1C | i | 16 | i | · | 1 | 1 | ·
CCOc1ccc(C(=O)N(Cc2ccccc2)c2cccc(C)c2)cc1OC | i | · | i | -8 | 2 | -8 | ·
CCc1nnc(NC(=O)c2nn(-c3ccccc3)nc2C)s1 | i | 1 | i | -8 | 4 | -2 | ·
COc1ccc(C(=O)O)cc1S(=O)(=O)N1CCSCC1 | i | · | i | -9 | -1 | -5 | ·
CC1(C)Oc2ccc3ccc(=O)oc3c2C(N2CCCCC2)C1O (stereo not given) | i | -6 | i | 0 | -3 | 1 | ·
